Assay results taken from PMC3158287 (Nature chemical biology, 2011).

Tests used:
OSBP [1] = target: T1, OSBP (Homo sapiens, UniProt P22059); assay: OSBP protein levels by western blotting; assay type: cell-based; settings: HCT-116 cells
T1 sequence (P22059 1-807): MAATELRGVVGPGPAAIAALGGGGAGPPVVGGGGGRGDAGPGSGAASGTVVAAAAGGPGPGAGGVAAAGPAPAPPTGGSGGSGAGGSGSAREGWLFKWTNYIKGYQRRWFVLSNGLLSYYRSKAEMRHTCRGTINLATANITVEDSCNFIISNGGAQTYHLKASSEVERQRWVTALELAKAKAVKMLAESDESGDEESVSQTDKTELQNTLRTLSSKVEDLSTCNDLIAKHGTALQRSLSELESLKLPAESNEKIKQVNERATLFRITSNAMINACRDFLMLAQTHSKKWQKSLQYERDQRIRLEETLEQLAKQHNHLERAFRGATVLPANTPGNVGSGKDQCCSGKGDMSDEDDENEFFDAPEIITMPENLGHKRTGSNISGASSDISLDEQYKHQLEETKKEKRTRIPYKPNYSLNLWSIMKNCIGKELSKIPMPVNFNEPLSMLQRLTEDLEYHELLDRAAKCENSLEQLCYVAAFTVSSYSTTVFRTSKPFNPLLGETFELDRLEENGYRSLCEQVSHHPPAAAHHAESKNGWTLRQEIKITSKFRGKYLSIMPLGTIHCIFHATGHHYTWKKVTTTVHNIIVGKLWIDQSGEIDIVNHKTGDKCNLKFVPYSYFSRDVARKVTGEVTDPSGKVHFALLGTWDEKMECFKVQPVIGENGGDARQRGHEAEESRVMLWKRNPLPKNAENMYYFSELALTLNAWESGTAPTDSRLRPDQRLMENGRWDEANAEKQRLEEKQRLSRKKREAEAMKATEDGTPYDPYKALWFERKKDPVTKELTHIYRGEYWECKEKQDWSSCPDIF
Outline: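 HCT-116 cells were treated with test compound at 50 nM or 10 nM over a time course including 24 h. Some samples also received proteasome inhibitor MG-132 or lactacystin. OSBP was measured by western blotting with polyclonal rabbit anti-OSBP (N-terminus) antibody. Data are n = 3, compared with vehicle-treated cells by two-tailed Student's t-test.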

HCT-116 cells = assay: Suppression of antiproliferative activity by 25-OHC coadministration; assay type: cell-based, human
Outline: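 HCT-116 p21+/+ and p21−/− cells were seeded in 96-well plates and rested 24 h. A time-zero plate was read with CellTiter-Blue (resazurin) after 90 min at 37 °C, fluorescence 544 nm ex / 590 nm em. Serially diluted test compound was added as 4× solution. Viability was re-read at 48 h and GI50 derived. For coadministration, 10 μM 25-OHC was added with test compound at 250 nM or 10 nM.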

ORP4L-Myc-His = target: T2, ORP4L-Myc-His (Homo sapiens, UniProt Q969R2); assay: [3H]25-OHC charcoal-dextran binding assay, ORP4L-Myc-His
T2 sequence (Q969R2 1-916): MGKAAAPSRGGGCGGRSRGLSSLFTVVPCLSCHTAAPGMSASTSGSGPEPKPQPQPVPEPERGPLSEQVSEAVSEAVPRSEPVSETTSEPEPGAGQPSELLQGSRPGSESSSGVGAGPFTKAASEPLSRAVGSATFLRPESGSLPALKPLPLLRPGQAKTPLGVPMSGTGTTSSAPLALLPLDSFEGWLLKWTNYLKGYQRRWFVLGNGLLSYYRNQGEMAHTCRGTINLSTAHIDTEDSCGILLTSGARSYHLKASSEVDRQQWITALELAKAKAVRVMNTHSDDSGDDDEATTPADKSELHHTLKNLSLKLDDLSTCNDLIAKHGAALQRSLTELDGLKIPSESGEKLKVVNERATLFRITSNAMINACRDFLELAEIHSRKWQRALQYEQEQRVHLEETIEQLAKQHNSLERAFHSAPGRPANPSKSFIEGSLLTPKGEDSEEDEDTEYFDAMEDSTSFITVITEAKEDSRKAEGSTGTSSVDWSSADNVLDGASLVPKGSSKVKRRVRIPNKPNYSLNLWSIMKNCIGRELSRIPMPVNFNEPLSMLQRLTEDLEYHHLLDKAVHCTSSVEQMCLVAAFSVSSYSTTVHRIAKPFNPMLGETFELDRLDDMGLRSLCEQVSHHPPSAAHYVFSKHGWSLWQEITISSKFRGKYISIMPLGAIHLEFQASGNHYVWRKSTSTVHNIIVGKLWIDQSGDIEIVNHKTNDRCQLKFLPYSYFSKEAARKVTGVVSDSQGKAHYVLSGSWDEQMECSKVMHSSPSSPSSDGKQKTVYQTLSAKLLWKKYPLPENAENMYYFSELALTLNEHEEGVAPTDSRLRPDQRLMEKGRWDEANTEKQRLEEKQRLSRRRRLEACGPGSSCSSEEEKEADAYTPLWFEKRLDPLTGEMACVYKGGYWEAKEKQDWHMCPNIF

[2] = test system: HCT-116 p21^−/− cells stably transfected with shOSBP or shNT; assay: OSBP shRNA knockdown and dose-shift experiment; assay type: cell-based, human; settings: 72 h
Outline: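 HCT-116 p21−/− cells were stably transfected with OSBP-targeting or nontargeting shRNA in the pSIREN-RetroQ vector. […] Values are mean ± s.d. of 3–4 experiments, compared with shNT cells by two-tailed Student's t-test.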

human cancer cell lines = settings: cited from earlier work
[3] = test system: HeLa cells overexpressing ORP4L; assay: Overexpression-viability assay, ORP4L-Myc-His; assay type: cell-based, human; settings: 48 h, versus lacZ
[4] = test system: ceramide labeling in HCT-116 cells; assay: Ceramide labeling, [3H]serine pulse labeling, HCT-116; assay type: cell-based, human; settings: range of concentrations
OSBP [5] = target: T1, OSBP; assay: OSBP localization by immunofluorescence microscopy, A549; assay type: cell-based; settings: A549 cells
Outline: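 Cells on coverslips were grown 72 h, then given test compound or vehicle (4 h for HCT-116). They were fixed 10 min in 3.7% formaldehyde/PBS and permeabilised 5 min in 0.5% Triton X-100. Blocking used Image-iT FX, then 1% BSA/PBS. Rabbit anti-OSBP (N-terminus) and mouse anti-p230 were applied overnight at 4 °C, then Alexa Fluor secondaries for 60 min with Hoechst 33258. Imaging was by confocal microscopy.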

OSBP-Myc-His = target: T3, OSBP-Myc-His (Homo sapiens, UniProt P22059); assay: [3H]25-OHC charcoal-dextran binding assay, wild-type OSBP-Myc-His; settings: read-out: Ki, OSBP-Myc-His; competition with 20 nM [3H]25-OHC; mean ± s.d.
T3 sequence (P22059 1-807): T1 sequence (P22059 1-807)

CERT = CERT protein amount in treated cells; assay type: cell-based, human; settings: GI90 concentration, HCT-116 or A549 cells

SMILES | Effect on OSBP levels (compound alone) (OSBP [1]; 25-OHC 10 μM) | Effect of 25-OHC coadministration on antiproliferative activity (HCT-116 cells; HCT-116 and HeLa cell lines) | Factor by which affinity for ORP4L is lower than affinity for OSBP (ORP4L-Myc-His; ratio of Ki values ORP4L / OSBP) | Sensitization by OSBP shRNA knockdown (GI50 shift shOSBP vs shNT) [2] | GI50 (half-maximal inhibitory concentration) (human cancer cell lines) | Desensitization factor by ORP4L overexpression (relative GI30) [3] | Reduction in OSBP protein levels (OSBP [1]; 10 nM, 24 h) | Growth inhibition when administered alone (HCT-116 cells; 10 nM, HCT-116 cells, 48 h) [%] | Effect of 10 μM 25-OHC coadministration on growth inhibition (HCT-116 cells; HCT-116 cells, 250 nM cephalostatin 1 or 10 nM OSW-1) | Effect on ceramide labeling [4] | Ki (ORP4L-Myc-His; read-out: Ki, ORP4L-Myc-His, competition with 20 nM [3H]25-OHC, mean ± s.d.) [nM] | OSBP localization (OSBP [5]) | Ki (OSBP-Myc-His) [nM] | Amount of CERT protein (CERT)
CC(C)=CCC/C(C)=C/Cc1c(O)cc(/C=C/c2cc(O)c3c(c2)C[C@@H]2C(C)(C)[C@H](O)[C@H](O)C[C@@]2(C)O3)cc1O [schweinfurthin A] | no effect | desensitized cells to schweinfurthin A, although to a lesser degree | ~ 40 | nine | nanomolar range | 2–5 | – | – | – | – | – | – | – | –
COc1ccc(C(=O)O[C@H]2[C@H](O[C@@H]3[C@@H](OC(C)=O)[C@H](O[C@H]4C[C@H]5[C@@H]6CC=C7C[C@@H](O)CC[C@]7(C)[C@H]6CC[C@]5(C)[C@@]4(O)[C@H](C)C(=O)CCC(C)C)OC[C@@H]3O)OC[C@@H](O)[C@@H]2O)cc1 [OSW-1] | – | – | – | – | nanomolar range | 2–5 | approximately 75% | > 75 | nearly complete desensitization | no effect | 54 ± 11 | dispersal or vesiculation of OSBP | 26 | not affected
